One compound from ChEMBL document CHEMBL4376891, “Benzenesulfonamide Derivatives as Calcium/Calmodulin-Dependent Protein Kinase Inhibitors and Antiviral Agents against Dengue and Zika Virus Infections” (J Med Chem, 2020) can be followed below.

One data set deals with BE(2)-C. In words: Cytotoxicity against human BE(2)-C cells assessed as reduction in cell viability up to 12.5 uM incubated overnight by LDH assay relative to control. The format is cell-based. The method, boiled down: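 BE(2)C cells (RPMI 1640, 10% FBS) exposed overnight to compound at concentrations up to 12.5 μM; XTT (proliferation) or LDH release (cytotoxicity) read by absorbance at 490 nm. Values normalized to solvent control (%), mean ± SD of 3 independent experiments.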

A further data set deals with Zika virus. As to the kind of experiment: Antiviral activity against Zika virus infected in human BE(2)-C cells assessed as NS3 protein expression at 1.56 uM incubated for 48 hrs by Western blot analysis (reference value: 100%). It counts as functional. The method, boiled down:
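BE(2)C cells were infected with ZIKV PRVABC59 at MOI 0.1 for 48 h, with or without compound at increasing concentrations. Viral protein was immunoblotted with actin as loading control. The band-density ratio was given as % of the solvent control. Mean ± SD, 3 independent experiments.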
(A western blot detects proteins with antibodies after separation by electrophoresis.)

With `COc1ccc(S(=O)(=O)N(CCCC(=O)C2CCCCCC2)c2ccccc2)cc1`, the Activity entry is “Non-Toxic” in the data set with BE(2)-C and 62.2% with Zika virus.
